According to article PMC3575599 (Cell reports, 2013):
Entries after “also recorded” stand apart in the source; their conditions may differ.

Legend:
[1] = system: mefs; assay: Proliferation of mefs with dox-inducible Chd5 or PHD-mutants; type: cell-based, mouse; conditions: for effect on mef proliferation: dox-induced (0.2 μg/ml dox) vs untreated
Method in brief: (§1)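 Mouse Chd5 (wild-type or PHD point mutants) is introduced by retrovirus in a dox-inducible vector, with SK-N-AS cells stably expressing rtTA. Mefs are seeded at 5 × 10^4 cells per 6 cm dish and SK-N-AS at 2.5 × 10^4 cells. Cells grow in DMEM with 100 μg/ml hygromycin B and 0.5 μg/ml puromycin, ±0.2 μg/ml dox. Cells are counted over days in triplicate (Coulter counter or crystal violet); mean ± S.D., two-tailed t-test.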

[2] = system: Chd5 target gene expression; assay: qRT-PCR of Chd5 target genes in mefs; type: cell-based, mouse; conditions: qRT-PCR normalized with actin, with (+) vs without (−) dox
[3] = system: SK-N-AS cells; assay: Differentiation of SK-N-AS cells; type: cell-based, human; conditions: for cell morphology / differentiation: SK-N-AS, dox-inducible expression; for MAP2 expression: immunofluorescence, neuronal marker MAP2
[4] = system: H3K4me0 peptide; assay: Peptide pull-down with recombinant wild-type and mutant PHDs or individual PHDs; type: binding; conditions: biotinylated histone peptides; recombinant PHDs of Chd5
[5] = system: H3 peptide; type: binding; conditions: nuclear extracts from mefs; anti-Flag immunoblot
[6] = system: unmodified H3; type: binding; conditions: purified Chd5-PHDs or nuclear lysates expressing Flag-tagged Chd5; unmodified H3 peptides
[7] = system: SK-N-AS cells; assay: Proliferation of SK-N-AS cells with dox-inducible Chd5 or PHD-mutants; type: cell-based, human; conditions: for reduction of SK-N-AS proliferation: dox-induced; for effect on SK-N-AS proliferation: dox-induced (0.2 μg/ml dox) vs untreated
Method in brief: as §1

[8] = system: SK-N-AS cells; assay: Tumor growth of SK-N-AS cells injected subcutaneously into athymic nude mice; type: in vivo, human; conditions: SK-N-AS cells s.c., dox-diet
Method in brief: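 SK-N-AS cells carry rtTA plus dox-inducible vector, wild-type or PHD-mutant Chd5. 1.6 × 10^6 cells mixed with Matrigel are injected s.c. into irradiated athymic nude mice. One cohort gets normal diet; the other gets dox diet from two days before injection onward. A blinded observer measures tumours. Read-outs are fold increase in tumour volume over 17 days (mean ± S.E.M.) and percentage change, dox-treated versus untreated.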

[9] = system: recombinant tandem PHDs of Chd5; assay: Biotinylated histone peptide pull-down with recombinant Chd5 PHDs; type: binding, mouse; conditions: biotinylated histone peptides; in vitro pull-down
[10] = system: chromatin; assay: Chromatin fractions from cells expressing Flag-tagged Chd5; type: cell-based

| Molecule | effect on mef proliferation [1] | effect on Chd5 target gene expression in mefs [2] | cell morphology / differentiation [3] | binding to H3K4me0 peptide (pull-down) [4] | also measured |
| --- | --- | --- | --- | --- | --- |
| C[C@H]1c2cccc(O)c2C(=O)C2=C(O)[C@]3(O)C(=O)C(C(N)=O)=C(O)[C@@H](N(C)C)[C@@H]3[C@@H](O)[C@@H]21 [doxycycline, reference compound] | no significant effect |  |  |  |  |
| C432W: Chd5 mutant compromised for H3 binding | defective in their ability to inhibit proliferation | not able to inhibit expression of Chd5-bound loci |  |  |  |
| D346A/D434A: Chd5 double mutant, PHD1-D346A and PHD2-D434A | fail to do so | fail to do so |  |  |  |
| D346A: Chd5-PHD1 single amino acid mutant; H3-binding-competent | inhibited proliferation to an extent comparable to that of wild-type Chd5; also recorded: inhibit proliferation | repress target gene expression; also recorded: inhibit expression of several Chd5-bound genes | intermediate differentiation phenotype | binds the H3K4me0 peptide | cell morphology / differentiation ([3]; listed as Chd5-D346A): partially-differentiated morphology; pull-down by H3 peptide of Flag-tagged Chd5 [5]: are pulled down by H3 peptide; relative efficiency of H3 binding [6]: bind H3 more efficiently than PHD1-D361A, PHD2-D434A, and PHD2-D415A; effect on mef proliferation ([1]; listed as Chd5-PHD1-D346A): inhibits cellular proliferation; reduction of SK-N-AS proliferation [7]: about 17%; effect on SK-N-AS proliferation [7]: inhibited proliferation; effect on SK-N-AS proliferation ([7]; listed as Chd5-PHD1-D346A): inhibits cellular proliferation |
| D361A: Chd5-PHD1 single amino acid mutant compromised for H3 binding | defective in their ability to inhibit proliferation | fail to do so; also recorded: not able to inhibit expression of Chd5-bound loci | classic stem-like neuroblastoma morphology with proliferative foci | compromised binding | MAP2 expression [3]: lower expression; effect on tumor growth [8]: failed to reduce tumor growth; effect on mef proliferation ([1]; listed as Chd5-PHD1-D361A): fail to do so; effect on SK-N-AS proliferation [7]: no such effects are observed |
| D415A: Chd5 mutant compromised for H3 binding | defective in their ability to inhibit proliferation |  |  |  |  |
| D434A: Chd5-PHD2 single amino acid mutant compromised for H3 binding | defective in their ability to inhibit proliferation | fail to do so; also recorded: not able to inhibit expression of Chd5-bound loci | classic stem-like neuroblastoma morphology with proliferative foci | compromised binding | MAP2 expression [3]: lower expression; effect on tumor growth [8]: failed to reduce tumor growth; effect on mef proliferation ([1]; listed as Chd5-PHD2-D434A): fail to do so |
| G355A: Chd5 mutant compromised for H3 binding | defective in their ability to inhibit proliferation | not able to inhibit expression of Chd5-bound loci |  |  |  |
| PHD1: individual PHD of Chd5, PHD1 (345–403) (QDYCEVCQQGGEIILCDTCPRAYHLVCLDPELEKAPEGKWSCPHCEKEGIQWEPKDDDE; PHD1; UniProt A2A8L1 345-403, looked up, fragment) |  |  |  | same binding preference for H3K4me0 |  |
| PHD2: individual PHD of Chd5, PHD2 (408–465) (GGCEEEEDDHMEFCRVCKDGGELLCCDACPSSYHLHCLNPPLPEIPNGEWLCPRCTCP; PHD2; UniProt A2A8L1 408-465, looked up, fragment) |  |  |  | same binding preference for H3K4me0; also recorded: highest affinity |  |
| W384A: H3-binding-competent Chd5-PHD mutant | inhibited proliferation to an extent comparable to that of wild-type Chd5; also recorded: inhibit proliferation | inhibit expression of several Chd5-bound genes |  |  |  |
| unmodified H3 (1–21) peptide: biotinylated histone H3 (1–21) peptide |  |  |  |  | binding to recombinant tandem PHDs of Chd5 (pull-down) [9]: bind |
| wild-type Chd5: full-length mouse Chd5 (chromodomain helicase DNA-binding protein 5) | inhibited proliferation; also recorded: inhibits cellular proliferation | repress target gene expression | flat epithelial-like morphology; also recorded: differentiated cellular morphology |  | MAP2 expression [3]: increased expression; also recorded: increase in MAP2 expression; effect on tumor growth [8]: reduces tumorigenesis in vivo much more efficiently; pull-down by H3 peptide of Flag-tagged Chd5 [5]: are pulled down by H3 peptide; effect on Chd5 target gene expression in mefs ([2]; listed as Chd5): inhibits expression of the oncogenic PcG protein Bmi1; association with chromatin [10]: associated with chromatin; inhibition of proliferation in mefs ([1]; dox-induced, see Figure 3A): 54%; reduction of SK-N-AS proliferation [7]: about 17%; effect on SK-N-AS proliferation [7]: inhibited proliferation; also recorded: inhibits cellular proliferation |
